Results: ChEMBL document CHEMBL4680339, “Synthesis and bioevaluation of N-(3,4,5-trimethoxyphenyl)-1H-pyrazolo[3,4-b]pyridin-3-amines as tubulin polymerization inhibitors with anti-angiogenic effects” (Bioorg Med Chem, 2021)

Tests used:
HeLa = assay: Antiproliferative activity against human HeLa cells assessed as reduction in cell growth incubated for 72 hrs by MTT assay; type: functional, cell-based
In short: (§1)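 Log-phase cells seeded at 5 × 10³/well and grown 24 h, then exposed to graded compound concentrations for 72 h. MTT (5 mg/mL) added for 4 h; formazan dissolved in DMSO and absorbance read at 490 nm. IC50 calculated from growth inhibition; means ± SD of triplicate experiments.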

A549 = assay: Antiproliferative activity against human A549 cells assessed as reduction in cell growth incubated for 72 hrs by MTT assay; type: functional, cell-based; conditions: A549, 72 h; in short: as §1
HepG2 = assay: Antiproliferative activity against human HepG2 cells assessed as reduction in cell growth incubated for 72 hrs by MTT assay; type: functional, cell-based; conditions: HepG2, 72 h; in short: as §1
HCT-116 = assay: Antiproliferative activity against human HCT-116 cells assessed as reduction in cell growth incubated for 72 hrs by MTT assay; type: functional, cell-based; conditions: HCT-116, 72 h; in short: as §1
WI-38 = assay: Cytotoxicity against human WI-38 cells assessed as reduction in cell growth incubated for 72 hrs by MTT assay; type: cell-based; conditions: WI-38, 72 h; in short: as §1
MCF7 = assay: Antiproliferative activity against human MCF7 cells assessed as reduction in cell growth incubated for 72 hrs by MTT assay; type: functional, cell-based; conditions: MCF7, 72 h; in short: as §1

Work on `COc1ccc2c(N(CC3CC3)c3cc(OC)c(OC)c(OC)c3)n[nH]c2n1` yielded an IC50 (HeLa) of 0.18 µM, an IC50 (A549) of 20.6 µM and an IC50 (HepG2) of 5.46 µM. For the same compound, the IC50 (HCT-116) was 2.18 µM, the IC50 (WI-38) was 1.29 µM and the IC50 (MCF7) was 2.35 µM.
For `COc1ccc2c(N(c3cc(OC)c(OC)c(OC)c3)C3CCCC3)nn(C3CCCC3)c2n1`, the IC50 (HeLa) was greater than 50 µM, the IC50 (A549) was greater than 50 µM and the IC50 (HepG2) was greater than 50 µM. The IC50 (HCT-116) was greater than 50 µM, the IC50 (WI-38) was 138 µM and the IC50 (MCF7) was greater than 50 µM.
With `COc1ccc2c(Nc3cc(OC)c(OC)c(OC)c3)nn(-c3ccccc3)c2n1` the IC50 (HeLa) was 22.5 µM, the IC50 (A549) was greater than 50 µM and the IC50 (HepG2) was 38.8 µM. It also gave an IC50 (HCT-116) greater than 50 µM, an IC50 (WI-38) of 12.6 µM and an IC50 (MCF7) greater than 50 µM.
`CCCN(c1cc(OC)c(OC)c(OC)c1)c1n[nH]c2nc(OC)ccc12` showed an IC50 (HeLa) of 0.73 µM, an IC50 (A549) greater than 50 µM and an IC50 (HepG2) of 6.26 µM. For the same compound, the IC50 (HCT-116) was 5.97 µM, the IC50 (WI-38) was 2.99 µM and the IC50 (MCF7) was 1.37 µM.
Compound `COc1ccc2c(N(c3cc(OC)c(OC)c(OC)c3)C(C)C)n[nH]c2n1` has an IC50 (HeLa) of 21.2 µM, an IC50 (A549) greater than 50 µM and an IC50 (HepG2) of 24.5 µM. It also gave an IC50 (HCT-116) greater than 50 µM, an IC50 (WI-38) of 6.04 µM and an IC50 (MCF7) greater than 50 µM.
`COc1ccc2c(Nc3cc(OC)c(OC)c(OC)c3)nn(C(C)C)c2n1` was tested, and the IC50 (HeLa) was 12.8 µM, the IC50 (A549) was 31.9 µM and the IC50 (HepG2) was 20 µM. The IC50 (HCT-116) was 12 µM, the IC50 (WI-38) was 4.32 µM and the IC50 (MCF7) was 13.2 µM.
`COc1ccc2c(N(c3cc(OC)c(OC)c(OC)c3)C3CCCC3)n[nH]c2n1` was tested, and the IC50 (HeLa) was 28.4 µM, the IC50 (A549) was 22.7 µM and the IC50 (HepG2) was greater than 50 µM. For the same compound, the IC50 (HCT-116) was 26.2 µM, the IC50 (WI-38) was 10.4 µM and the IC50 (MCF7) was greater than 50 µM.
In the case of `COc1ccc2c(N(CC(F)F)c3cc(OC)c(OC)c(OC)c3)n[nH]c2n1`, the IC50 (HeLa) is reported as 0.17 µM, the IC50 (A549) is reported as 2.42 µM and the IC50 (HepG2) is reported as 18.8 µM. For the same compound, the IC50 (HCT-116) was 0.47 µM, the IC50 (WI-38) was 1.69 µM and the IC50 (MCF7) was 21.7 µM.
`COc1ccc2c(Nc3cc(OC)c(OC)c(OC)c3)nn(C3CCCC3)c2n1` gave an IC50 (HeLa) of 6.28 µM, an IC50 (A549) greater than 50 µM and an IC50 (HepG2) greater than 50 µM. The IC50 (HCT-116) was greater than 50 µM, the IC50 (WI-38) was 73.8 µM and the IC50 (MCF7) was 22.4 µM.
